This note sets out measurements from ChEMBL document CHEMBL5576109, “Hydantoin derivative dimers as broad-spectrum antimicrobial agents against ESKAPE pathogens with enhanced killing rate and stability” (RSC Med Chem, 2024).

Structures are written as SMILES. In brackets after ≈: the same amount, converted by molar mass. Activity calls are given as the source filed them. No cut-off for these calls is given here.

Assay [1] relates to Staphylococcus aureus. Nature of the assay: Bactericidal activity against Staphylococcus aureus ATCC 29213 assessed as reduction in colony forming units incubated for 15 to 120 mins by time-kill kinetics assay. In kind it is functional, organism-based. The conditions noted are these: time 15-120 min. Summed up: (§1)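 Bacteria grown at 37 °C to mid-log phase and diluted to 1 × 10^6 CFU/mL. […] Mixtures diluted 10^2–10^4-fold and plated on TSB agar; colonies counted after 20 h at 37 °C.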

Assay [2] concerns Escherichia coli. Nature of the assay: Antibacterial activity against Escherichia coli ATCC 25922 assessed as inhibition of bacterial growth by measuring fold increase in MIC measured after 16 to 18 hrs in presence of 10% DMEM by TECAN SPARK microplate reader analysis. The assay is classed as functional. The note with it: time 16-18 hrs. In outline:
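Salt/serum stability. Exponential-phase bacteria incubated 16–18 h with compound in medium supplemented with 10 mM NaCl, 10 mM KCl, 10 mM MgCl2, 10% DMEM or 10% FBS. Stability judged from the change in MIC.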

Assay [3] deals with Staphylococcus aureus. Briefly: Induction of cytoplasmic membrane depolarization in Staphylococcus aureus ATCC 29213 assessed as increase in fluorescence intensity by DiSC3(5) staining based analysis. The assay is classed as functional, organism-based. Summed up:
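Mid-log cells washed in 5 mM HEPES/5 mM glucose and resuspended at 10^6 CFU/mL in glucose/HEPES/100 mM KCl (1:1:1). DiSC3(5) added and fluorescence (Ex 622 / Em 670 nm) followed for 30 min at 37 °C until minimal. Compound then added and the fluorescence rise recorded.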

The test system of assay [4] is Staphylococcus aureus. Nature of the assay: Induction of morphological changes in Staphylococcus aureus ATCC 29213 assessed as cell collapse at 8 time of MIC for 6 hrs by scanning electron microscopy. In kind it is functional, organism-based. Summed up:
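Mid-log cells exposed to compound for 6 h at 37 °C alongside untreated controls. Cells pelleted (3000 rpm, 15 min), washed four times in PBS, and fixed with 2.5% glutaraldehyde. Dehydrated through graded ethanol, critical-point dried and gold-coated, then imaged by SEM.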

For assay [5], the system named is Staphylococcus aureus. Briefly: Antibacterial activity against Staphylococcus aureus ATCC 29213 assessed as inhibition of bacterial growth by measuring fold increase in MIC compound preincubated at 80 degree C for 1 hr followed by bacterial culture addition and measured after 16 to 18 hrs by TECAN SPARK microplate reader analysis. The assay is classed as functional. The note with it: time 16-18 hrs.

The subject of assay [6] is Escherichia coli. Briefly: Antibacterial activity against Escherichia coli ATCC 25922 assessed as reduction bacterial growth after 16 hrs by TECAN SPARK microplate reader analysis. In kind it is functional. In outline:
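Single colony grown overnight in 4 mL TSB at 37 °C, diluted 100-fold and grown to mid-log phase. Compounds 2-fold serially diluted in TSB and mixed 1:1 with bacteria in TSB (1 × 10^6 CFU/mL). Incubated 16 h at 37 °C, then A600 read. MIC taken as the lowest concentration giving complete growth inhibition.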

Assay [7] concerns Escherichia coli. Briefly: Bactericidal activity against Escherichia coli ATCC 25922 assessed as reduction in colony forming units at 1 to 4 times of MIC by time-kill kinetics assay. In kind it is functional, organism-based. The conditions noted are these: time 15-120 min, TDE = time-dependent effect. In outline: as §1
Assay [8] has as its system Escherichia coli. Nature of the assay: Antibacterial activity against Escherichia coli ATCC 25922 assessed as inhibition of bacterial growth by measuring fold increase in MIC compound preincubated at 80 degree C for 1 hr followed by bacterial culture addition and measured after 16 to 18 hrs by TECAN SPARK microplate reader analysis. In kind it is functional. The note with it: time 16-18 hrs.

Assay [9] concerns Escherichia coli. Briefly: Bactericidal activity against Escherichia coli ATCC 25922 assessed as reduction in colony forming units incubated for 15 to 120 mins by time-kill kinetics assay. In kind it is functional, organism-based. The conditions noted are these: time 15-120 min. In outline:
as §1

With `CCCCCCN1C(=O)[C@H](CCCCNC(=N)N)N(Cc2ccc(-c3ccc(CN4C(=O)N(CCCCCC)C(=O)[C@@H]4CCCCNC(=N)N)cc3)cc2)C1=O`, the Activity result is “Dose-Dependent Effect” in [1], “Dose-Dependent Effect” in assay [3], “Tde” in assay [7] and “Dose-Dependent Effect” in assay [9]. The “fold change (FC)” value in assay [2], in assay [5] and in assay [8] was 1 throughout. Moreover, the outcome in assay [4] was Active. Moreover, the MIC in assay [6] was determined as 3.91 µg/mL (≈ 5.06 µM).

As usually defined, the MIC is the lowest concentration that inhibits growth of the organism.
